Measured values pooled from the literature.
PDE4D: 3',5'-cyclic-AMP phosphodiesterase 4D (PDE4D, Homo sapiens, UniProt Q08499)
SYK: Tyrosine-protein kinase SYK (SYK, Homo sapiens, UniProt P43405)
F2: Prothrombin (F2, Homo sapiens, UniProt P00734)
CDK7 with cyclin H: Cyclin-dependent kinase 7, with cyclin H (CDK7, Homo sapiens, UniProt P50613)
PPP3CA: Protein phosphatase 3 catalytic subunit alpha (PPP3CA, Homo sapiens, UniProt Q08209)

Compound	target	read-out	mode	method	concentration	inhibition [%]
COc1cc2c3c(c1OC)-c1cc4c(cc1CC3N(C)CC2)OCO4 (racemic)	5-hydroxytryptamine receptor 1B (HTR1B, Homo sapiens, UniProt P28222)	ligand displacement		radioligand	10 µM	100
O=c1c(O[C@@H]2O[C@H](CO)[C@@H](O)[C@H](O)[C@H]2O)c(-c2ccc(O)cc2)oc2cc(O)cc(O)c12	PDE4D	enzyme activity	inhibitor	radiometric	50 µM	20.2
COCc1c(-c2cc3cc(C)cc(OC)c3s2)c2c(N)ncnn2c1CN1CCNC(=O)C1	3-hydroxy-3-methylglutaryl-coenzyme A reductase (HMGCR, Homo sapiens, UniProt P04035)	enzyme activity	inhibitor		10 µM	1
O=C(Nc1cccnn1)N1CCN([C@@H]2CCOc3cc(C(F)(F)F)ccc32)CC1	PDE4D	enzyme activity	inhibitor		20 µM	1
COc1ccc(-c2coc3cc(O)ccc3c2=O)cc1	PDE4D	enzyme activity	inhibitor	radiometric	50 µM	5.54
C#Cc1n[nH]c2c(-c3cn(C(C)c4ccccn4)c(=O)[nH]c3=O)cc(F)cc12 (centres unmarked)	SYK	enzyme activity	inhibitor		1 µM	-7.5
O=C(O)CC(O)(CC(=O)O)C(=O)O	PDE4D	enzyme activity	inhibitor	radiometric	50 µM	99.2
N=C(N)Nc1ccc(C(=O)Nc2ccc3c(c2)B(O)OC3)cc1	F2	enzyme activity	inhibitor		50 µM	10.7
O=c1c(O)c(-c2ccc(O)c(O)c2)oc2cc(O)cc(O)c12	PDE4D	enzyme activity	inhibitor	radiometric	50 µM	100
COc1cc(Nc2ncc(F)c(Nc3ccc4c(n3)NC(=O)C(C)(C)O4)n2)cc(OC)c1OC	Mitogen-activated protein kinase 7 (MAPK7, Homo sapiens, UniProt Q13164)	binding		competition with immobilised ligand	10 µM	19
O=C(Nc1ccc2c(c1)B(O)OC2)c1cccc(OCc2ccc(Cl)cc2)c1	F2	enzyme activity	inhibitor		50 µM	13.7
COc1cc([C@@H]2c3cc4c(cc3[C@H](O)[C@H]3COC(=O)[C@H]23)OCO4)cc(OC)c1OC	CDK7 with cyclin H	enzyme activity	inhibitor	ADP detection	10 µM	17.2
C#Cc1n[nH]c2c(-c3cn([C@@H](C)c4ccccc4)c(=O)[nH]c3=O)cc(F)cc12	SYK	enzyme activity	inhibitor		0.1 µM	1.6
O=C(O)CCCCCCCC(=O)O	PDE4D	enzyme activity	inhibitor	radiometric	50 µM	47.1
COc1c2ccoc2cc2oc(=O)ccc12	CDK7 with cyclin H	enzyme activity	inhibitor	ADP detection	10 µM	-13.6
CC(C)=CCc1cc(-c2coc3cc(O)cc(O)c3c2=O)cc(O)c1O	PDE4D	enzyme activity	inhibitor	radiometric	5 µM	84.6
C=C[C@H]1CN2CC[C@H]1C[C@H]2[C@H](O)c1ccnc2ccccc12	CDK7 with cyclin H	enzyme activity	inhibitor	ADP detection	10 µM	-25.5
C=CCc1ccc(O)c(-c2ccc(O)c(CC=C)c2)c1	PDE4D	enzyme activity	inhibitor	radiometric	50 µM	25.6
CC(C)(C)[C@]1(O)CC2OC(=O)CC23C(=O)OC2OC(=O)[C@H](O)C231 (some centres unmarked)	CDK7 with cyclin H	enzyme activity	inhibitor	ADP detection	10 µM	2.1
c1ccc(C(NCCNC(c2ccccc2)c2ccccc2)c2ccccc2)cc1	PPP3CA	enzyme activity	inhibitor		10 µM	32
COc1cc(CNC(=O)CCCC/C=C/C(C)C)ccc1O	CDK7 with cyclin H	enzyme activity	inhibitor	ADP detection	10 µM	31.4
Cn1cc(-c2cccc(N3CCc4c(sc5c4CC(C)(C)C5)C3=O)c2CO)cc(Nc2ccncn2)c1=O	Protein kinase C gamma type (PRKCG, Homo sapiens, UniProt P05129)	enzyme activity	inhibitor		1 µM	-1
COc1cc2c(cc1OC)[C@@]13CCN4CC5=CCO[C@H]6CC(=O)N2[C@H]1[C@H]6[C@H]5C[C@H]43	CDK7 with cyclin H	enzyme activity	inhibitor	ADP detection	10 µM	28.4
O=C(/C=C/c1ccc(O)cc1)c1ccc(O)cc1O	PDE4D	enzyme activity	inhibitor	radiometric	5 µM	-6.18
COc1cc2c(c(OC)c1OC)-c1ccc(OC)c(=O)cc1[C@@H](NC(C)=O)CC2	CDK7 with cyclin H	enzyme activity	inhibitor	ADP detection	10 µM	-0.4
C[C@H](C(=O)N[C@H]1COc2ccccc2[C@@H]1S(C)(=O)=O)c1ccc(F)cc1	PPP3CA	enzyme activity	inhibitor		10 µM	8
